Data: ChEMBL document CHEMBL1148911, “Ardisinones A-E, novel diarylundecanones from Ardisia arborescens” (J Nat Prod, 2004)
Activity calls are given as the source filed them.

Legend:
Format in all cases: functional, organism-based
[1] = tested on: Mycolicibacterium smegmatis; assay: Antibacterial activity against Mycobacterium smegmatis after 24 hrs by disk diffusion assay
Outline: (§1)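 Agar disk diffusion. Each organism was grown on agar medium, and plates were inoculated by spreading a spore or cell suspension evenly over the agar surface to give confluent growth. Compound-loaded disks were applied, and the zone of inhibition around each disk was measured at 24 and 48 h.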

Staphylococcus aureus = assay: Antibacterial activity against Staphylococcus aureus after 24 hrs by disk diffusion assay; outline: as §1
Escherichia coli = assay: Antibacterial activity against Escherichia coli after 24 hrs by disk diffusion assay; outline: as §1
Candida albicans = assay: Antibacterial activity against Candida albicans after 48 hrs by disk diffusion assay; outline: as §1
Aspergillus niger = assay: Antibacterial activity against Aspergillus niger after 48 hrs by disk diffusion assay; outline: as §1
Bacillus subtilis = assay: Antibacterial activity against Bacillus subtilis after 24 hrs by disk diffusion assay; outline: as §1

Measured: Activity

COc1cc(O)c(C(=O)CCCCCCCCCCc2c(O)cccc2O)c(O)c1
inactive: [1] | Staphylococcus aureus | Escherichia coli | Candida albicans | Aspergillus niger | Bacillus subtilis

COc1cc(O)c(C(=O)CCCCCCCCCCc2c(O)cccc2OC(C)=O)c(O)c1
inactive: [1] | Staphylococcus aureus | Escherichia coli | Candida albicans | Aspergillus niger | Bacillus subtilis
